What all share (format): ADME, organism-based
Series [1] is described as follows: Drug level in pediatric patient cerebrospinal fluid with gram-negative bacterial infection before initiation of 16 mg/kg/day, iv administered every 8 hrs for 93 days by LS/MS/MS analysis. Particulars: human, in vivo. The arrangement: route intravenous. The procedure, abridged: (§1)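 Trough sampling: blood was drawn immediately before the 20-min IV CMS infusion (every 8 h), and CSF was taken from EVD systems within 1 h before infusion. Samples were stored at −80°C and analysed by LC-MS-MS for colistin, and for CMS via acid hydrolysis with subtraction. CSF was diluted 1:1 with serum. Values are means of two days.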

Series [2] can be described thus: Drug level in pediatric patient cerebrospinal fluid with gram-negative bacterial infection before initiation of 16 mg/kg/day, iv administered every 8 hrs for 51 days by LS/MS/MS analysis. More on the design: route intravenous. The note with it: human, in vivo. The procedure, abridged:
as §1

A short description of series [3]: Drug level in pediatric patient cerebrospinal fluid with gram-negative bacterial infection before initiation of 18 mg/kg/day, iv administered every 8 hrs for 42 days by LS/MS/MS analysis. More on the design: route intravenous. The note with it: human, in vivo. The method, boiled down:
as §1

Series [4] in a line: Drug level in pediatric patient cerebrospinal fluid with gram-negative bacterial infection at 4.8 mg/kg/day, iv administered every 8 hrs for 7 days measured after 30 mins by LS/MS/MS analysis. More on the design: route intravenous. Particulars: human, in vivo, 0.5 h. The method, boiled down:
(§2)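 CMS was given by 20-min IV infusion in saline every 8 h, and CSF was taken from EVD systems after the end of infusion. The CSF–serum 1:1 mix was treated with 1 M H2SO4 for 15–20 min, then 1 M NaOH, then acetonitrile with 0.1% TFA. CMS was calculated as colistin after hydrolysis minus colistin before hydrolysis, by LC-MS-MS, with CMS controls of 0.25–18.5 μg/ml. Values are means of two days; course 1 was sampled once.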

Series [5] is described as follows: Drug level in pediatric patient cerebrospinal fluid with gram-negative bacterial infection at 10.4 mg/kg/day, iv administered every 8 hrs for 46 days measured after 30 mins by LS/MS/MS analysis. The note with it: human, in vivo, 0.5 h. The arrangement: route intravenous. The method, boiled down: as §2
Series [6] in a line: Drug level in pediatric patient cerebrospinal fluid with gram-negative bacterial infection at 16 mg/kg/day, iv administered every 8 hrs for 93 days measured after 30 mins by LS/MS/MS analysis. The arrangement: route intravenous. Particulars: human, in vivo, 0.5 h. The method, boiled down: as §2
The nature of series [7]: Drug level in pediatric patient cerebrospinal fluid with gram-negative bacterial infection at 16 mg/kg/day, iv administered every 8 hrs for 51 days measured after 30 mins by LS/MS/MS analysis. The arrangement: route intravenous. The note with it: human, in vivo, 0.5 h. The method, boiled down: as §2
The nature of series [8]: Drug level in pediatric patient cerebrospinal fluid with gram-negative bacterial infection at 18 mg/kg/day, iv administered every 8 hrs for 42 days measured after 30 mins by LS/MS/MS analysis. The note with it: human, in vivo, 0.5 h. The arrangement: route intravenous. The method, boiled down: as §2
A short description of series [9]: Ratio of drug level in cerebrospinal fluid to Serum of pediatric patient with gram-negative bacterial infection before initiation of 4.8 mg/kg/day, iv administered every 8 hrs for 7 days by LS/MS/MS analysis. More on the design: route intravenous. Particulars: human, csf. The method, boiled down:
(§3)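 Percentages are the ratio of mean CSF concentration to mean serum concentration from paired samples. Blood was drawn immediately before and 30 min after the 20-min IV CMS infusion (every 8 h); CSF came from EVD systems concurrently. Both were measured by LC-MS-MS, for colistin directly and for CMS after acid hydrolysis. Pairs were repeated on two days.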

A short description of series [10]: Ratio of drug level in cerebrospinal fluid to Serum of pediatric patient with gram-negative bacterial infection before initiation of 10.4 mg/kg/day, iv administered every 8 hrs for 46 days by LS/MS/MS analysis. More on the design: route intravenous. Particulars: human, csf. The method, boiled down:
as §3

Series [11] can be described thus: Ratio of drug level in cerebrospinal fluid to Serum of pediatric patient with gram-negative bacterial infection before initiation of 16 mg/kg/day, iv administered every 8 hrs for 93 days by LS/MS/MS analysis. Particulars: human, csf. The arrangement: route intravenous. The procedure, abridged: as §3
Series [12] is described as follows: Ratio of drug level in cerebrospinal fluid to Serum of pediatric patient with gram-negative bacterial infection before initiation of 16 mg/kg/day, iv administered every 8 hrs for 51 days by LS/MS/MS analysis. The arrangement: route intravenous. The note with it: human, csf. The method, boiled down:
as §3

Series [13] can be described thus: Ratio of drug level in cerebrospinal fluid to Serum of pediatric patient with gram-negative bacterial infection before initiation of 18 mg/kg/day, iv administered every 8 hrs for 42 days by LS/MS/MS analysis. The arrangement: route intravenous. The note with it: human, csf. The procedure, abridged:
as §3

Series [14] is described as follows: Ratio of drug level in cerebrospinal fluid to Serum of pediatric patient with gram-negative bacterial infection assessed as Colistin level at 4.8 mg/kg/day, iv administered every 8 hrs for 7 days by LS/MS/MS analysis. The arrangement: route intravenous. The note with it: human, csf. The procedure, abridged: as §3
Series [15] is described as follows: Ratio of drug level in cerebrospinal fluid to Serum of pediatric patient with gram-negative bacterial infection assessed as Colistin level at 10.4 mg/kg/day, iv administered every 8 hrs for 46 days by LS/MS/MS analysis. The arrangement: route intravenous. The note with it: human, csf. The procedure, abridged:
as §3

A short description of series [16]: Ratio of drug level in cerebrospinal fluid to Serum of pediatric patient with gram-negative bacterial infection assessed as Colistin level at16 mg/kg/day, iv administered every 8 hrs for 93 days by LS/MS/MS analysis. The note with it: human, csf. The procedure, abridged: as §3
Series [17] in a line: Ratio of drug level in cerebrospinal fluid to Serum of pediatric patient with gram-negative bacterial infection assessed as Colistin level at 16 mg/kg/day, iv administered every 8 hrs for 51 days by LS/MS/MS analysis. The note with it: human, csf. More on the design: route intravenous. The procedure, abridged: as §3
Series [18] in a line: Ratio of drug level in cerebrospinal fluid to Serum of pediatric patient with gram-negative bacterial infection assessed as Colistin level at 18 mg/kg/day, iv administered every 8 hrs for 42 days by LS/MS/MS analysis. More on the design: route intravenous. Particulars: human, csf. The method, boiled down:
as §3

A short description of series [19]: Ratio of drug level in cerebrospinal fluid to Serum of pediatric patient with gram-negative bacterial infection at 4.8 mg/kg/day, iv administered every 8 hrs for 7 days by LS/MS/MS analysis. The arrangement: route intravenous. The note with it: human, csf. The procedure, abridged: as §3
Series [20] is described as follows: Ratio of drug level in cerebrospinal fluid to Serum of pediatric patient with gram-negative bacterial infection at 10.4 mg/kg/day, iv administered every 8 hrs for 46 days by LS/MS/MS analysis. The arrangement: route intravenous. Particulars: human, csf. The method, boiled down:
as §3

The nature of series [21]: Ratio of drug level in cerebrospinal fluid to Serum of pediatric patient with gram-negative bacterial infection at 16 mg/kg/day, iv administered every 8 hrs for 93 days by LS/MS/MS analysis. Particulars: human, csf. More on the design: route intravenous. The method, boiled down: as §3
Series [22] in a line: Ratio of drug level in cerebrospinal fluid to Serum of pediatric patient with gram-negative bacterial infection at 16 mg/kg/day, iv administered every 8 hrs for 51 days by LS/MS/MS analysis. The arrangement: route intravenous. Particulars: human, csf. The method, boiled down:
as §3

Series [23] is described as follows: Ratio of drug level in cerebrospinal fluid to Serum of pediatric patient with gram-negative bacterial infection at 18 mg/kg/day, iv administered every 8 hrs for 42 days by LS/MS/MS analysis. The arrangement: route intravenous. Particulars: human, csf. The procedure, abridged: as §3

On to COLISTIN, for which the Drug uptake came out at 0.38 µg/mL in series [1]; 0.09 µg/mL in series [2]; 0.04 µg/mL in series [3]; 0.06 µg/mL in series [4]; 0.02 µg/mL in series [5]; 0.26 µg/mL in series [6]. For the same sequence, the Drug uptake in series [7] was determined as 0.09 µg/mL; in series [8] it was 0.03 µg/mL. Further, the Ratio in series [9] was 20.6%; in series [10], 3.1%; in [11], 50.9%; in series [12], 9.9%; in series [13], 0.6%; in series [14], 19.3%. For the same sequence, the Ratio in series [15] turned out to be 3.4%; in series [16], 34.8%; in series [17], 7.2%; in series [18] it was 3.2%; in series [19], 2%; in [20] it was 0.2%. Besides, the figures for the Ratio in series [21], in series [22] and in [23] were 3.1%, 0.9% and 0.4%, respectively.

Source of the values: ChEMBL document CHEMBL1671711, “Serum and cerebrospinal fluid levels of colistin in pediatric patients” (Antimicrob Agents Chemother, 2010).
